pEC50, pKd: −log10 of the molar value. Active and inactive are the calls of the source. The rule behind the calls is not given here.
How the values were obtained:
HT-29 [1] = experiment: Effect on TNFalpha/smac mimetic-induced apoptosis in human HT-29 cells at 3 uM treated prior to TNFalpha/smac mimetic stimulation and measured after 20 hrs by cell-Titer Glo luminescent cell viability assay; conditions: ht-29, 20 h
[2] = target: T1, Receptor-interacting serine/threonine-protein kinase 1 (Homo sapiens, UniProt Q13546); experiment: Binding affinity to wild-type human partial length RIPK1 (M1 to K305 residues) expressed in bacterial expression system after 1 hr by quantitative PCR based KINOMEscan assay
T1 sequence (Q13546 whole entry): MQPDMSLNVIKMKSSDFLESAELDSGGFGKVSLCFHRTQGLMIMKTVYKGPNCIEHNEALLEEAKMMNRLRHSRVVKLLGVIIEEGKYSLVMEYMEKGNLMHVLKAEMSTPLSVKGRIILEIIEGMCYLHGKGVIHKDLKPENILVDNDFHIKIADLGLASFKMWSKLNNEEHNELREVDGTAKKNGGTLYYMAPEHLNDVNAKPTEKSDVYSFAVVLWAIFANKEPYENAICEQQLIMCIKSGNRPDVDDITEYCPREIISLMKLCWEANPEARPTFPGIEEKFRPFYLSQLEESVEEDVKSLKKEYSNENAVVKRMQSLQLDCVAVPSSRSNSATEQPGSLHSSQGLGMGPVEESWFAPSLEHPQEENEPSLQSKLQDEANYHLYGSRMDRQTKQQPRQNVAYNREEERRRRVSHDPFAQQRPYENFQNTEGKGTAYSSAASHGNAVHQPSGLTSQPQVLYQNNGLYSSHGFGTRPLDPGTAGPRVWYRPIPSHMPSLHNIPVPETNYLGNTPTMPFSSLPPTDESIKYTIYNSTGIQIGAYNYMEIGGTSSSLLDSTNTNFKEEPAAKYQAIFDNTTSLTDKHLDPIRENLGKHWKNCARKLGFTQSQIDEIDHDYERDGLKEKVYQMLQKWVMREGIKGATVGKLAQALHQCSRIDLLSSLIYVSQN
Summary of the method: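 KINOMEscan competition binding. Bound kinase eluted with 0.5 μM nonbiotinylated ligand for 30 min and quantified by qPCR. Duplicates averaged.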

[3] = target: Fibroblast growth factor receptor 2 (Homo sapiens) (UniProt P21802); experiment: Inhibition of wild-type human partial length FGFR2 (D457 to E769 residues) expressed in bacterial expression system assessed as enzyme remaining activity at 1000 nM by Kinomescan method relative to control
Chain of Fibroblast growth factor receptor 2 (Homo sapiens) (P21802 22-821 limits assumed): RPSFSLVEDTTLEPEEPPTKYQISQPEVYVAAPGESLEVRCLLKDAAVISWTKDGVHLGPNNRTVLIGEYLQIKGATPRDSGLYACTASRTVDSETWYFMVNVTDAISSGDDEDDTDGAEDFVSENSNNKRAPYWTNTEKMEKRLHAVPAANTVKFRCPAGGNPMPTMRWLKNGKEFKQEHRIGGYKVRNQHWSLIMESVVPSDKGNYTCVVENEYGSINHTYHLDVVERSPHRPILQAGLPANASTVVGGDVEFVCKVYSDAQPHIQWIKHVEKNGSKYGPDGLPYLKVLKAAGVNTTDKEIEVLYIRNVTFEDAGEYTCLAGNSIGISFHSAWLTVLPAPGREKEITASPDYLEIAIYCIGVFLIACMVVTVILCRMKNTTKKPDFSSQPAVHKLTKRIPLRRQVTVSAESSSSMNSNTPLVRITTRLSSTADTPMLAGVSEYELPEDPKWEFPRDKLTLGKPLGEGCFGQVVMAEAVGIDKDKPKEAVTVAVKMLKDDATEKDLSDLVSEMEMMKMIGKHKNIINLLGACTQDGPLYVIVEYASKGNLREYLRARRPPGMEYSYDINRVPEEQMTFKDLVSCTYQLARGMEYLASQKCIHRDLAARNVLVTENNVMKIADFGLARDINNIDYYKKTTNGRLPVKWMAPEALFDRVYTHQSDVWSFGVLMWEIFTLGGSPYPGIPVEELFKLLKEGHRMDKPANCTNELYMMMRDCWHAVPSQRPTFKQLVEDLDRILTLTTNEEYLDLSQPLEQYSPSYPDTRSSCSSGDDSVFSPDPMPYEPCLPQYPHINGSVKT

[4] = target: Cyclin-dependent kinase 3 (Homo sapiens) (UniProt Q00526); experiment: Inhibition of wild-type human full length CDK3 (M1 to H305 residues) expressed in bacterial expression system assessed as enzyme remaining activity at 1000 nM by Kinomescan method relative to control
Chain of Cyclin-dependent kinase 3 (Homo sapiens) (Q00526 whole entry, looked up, the tested form may be a part): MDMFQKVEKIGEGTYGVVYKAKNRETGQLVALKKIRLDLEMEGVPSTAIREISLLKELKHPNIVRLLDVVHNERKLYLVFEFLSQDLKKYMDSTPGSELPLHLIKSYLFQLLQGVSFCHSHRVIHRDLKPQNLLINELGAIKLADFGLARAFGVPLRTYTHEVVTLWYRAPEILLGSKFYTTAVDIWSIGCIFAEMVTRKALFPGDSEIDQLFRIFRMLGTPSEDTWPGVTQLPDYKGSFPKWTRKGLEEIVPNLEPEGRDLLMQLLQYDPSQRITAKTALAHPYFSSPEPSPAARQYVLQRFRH

[5] = Cmax in Sprague-Dawley rat at 5 mg/kg, po by LC-tandem mass spectrometry analysis; format: ADME, organism-based; design: dose 5 mg/kg, route oral; conditions: in vivo
Summary of the method: (§1)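 Male Sprague-Dawley rats dosed once i.v. at 1 mg/kg or intragastrically at 5 mg/kg. Compound dissolved in 5% DMSO, 10% Tween 80, 75% physiological saline at 0.2 and 1 mg/mL. Blood taken at several time points, plasma spun at 4 °C, stored at -80 °C, assayed by LC/MS/MS. Parameters from individual animals by noncompartmental analysis.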

[6] = tested on: Epidermal growth factor receptor (Homo sapiens), P00533 [L858R]; experiment: Inhibition of wild-type human partial length EGFR L858R mutant (R669 to V1011 residues) expressed in bacterial expression system assessed as enzyme remaining activity at 1000 nM by Kinomescan method relative to control
Summary of the method: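 KINOMEscan binding competition. […] Incubation was 1 h at room temperature with shaking, then bead wash and elution with 0.5 μM nonbiotinylated ligand for 30 min. Eluted kinase was quantified by qPCR. Compound was diluted from 40× DMSO stocks to 1000 nM final.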

[7] = target: Proto-oncogene tyrosine-protein kinase Src (Homo sapiens) (UniProt P12931); experiment: Inhibition of wild-type human partial length SRC (L240 to L536 residues) expressed in bacterial expression system assessed as enzyme remaining activity at 1000 nM by Kinomescan method relative to control
Chain of Proto-oncogene tyrosine-protein kinase Src (Homo sapiens) (P12931 2-536 limits assumed): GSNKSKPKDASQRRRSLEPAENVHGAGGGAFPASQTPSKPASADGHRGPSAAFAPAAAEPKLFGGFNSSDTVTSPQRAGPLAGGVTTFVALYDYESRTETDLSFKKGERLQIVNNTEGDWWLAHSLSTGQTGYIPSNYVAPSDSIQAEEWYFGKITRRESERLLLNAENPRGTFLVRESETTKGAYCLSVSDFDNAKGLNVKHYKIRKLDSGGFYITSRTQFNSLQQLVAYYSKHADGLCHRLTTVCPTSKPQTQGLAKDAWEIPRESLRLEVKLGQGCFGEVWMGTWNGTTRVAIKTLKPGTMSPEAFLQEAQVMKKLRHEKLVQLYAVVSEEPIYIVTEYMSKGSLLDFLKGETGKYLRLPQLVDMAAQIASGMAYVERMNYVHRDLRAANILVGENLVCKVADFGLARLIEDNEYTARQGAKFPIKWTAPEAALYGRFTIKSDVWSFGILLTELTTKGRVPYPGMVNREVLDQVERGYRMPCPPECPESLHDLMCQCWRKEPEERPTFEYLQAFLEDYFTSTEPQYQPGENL

[8] = tested on: Serine/threonine-protein kinase B-raf (Homo sapiens), P15056 [V600E]; experiment: Inhibition of human partial length BRAF V600E mutant (S429 to E741 residues) expressed in mammalian expression system assessed as enzyme remaining activity at 1000 nM by Kinomescan method relative to control
Chain of Serine/threonine-protein kinase B-raf (Homo sapiens), P15056 [V600E] (P15056 whole entry V600E, the tested form may be a part): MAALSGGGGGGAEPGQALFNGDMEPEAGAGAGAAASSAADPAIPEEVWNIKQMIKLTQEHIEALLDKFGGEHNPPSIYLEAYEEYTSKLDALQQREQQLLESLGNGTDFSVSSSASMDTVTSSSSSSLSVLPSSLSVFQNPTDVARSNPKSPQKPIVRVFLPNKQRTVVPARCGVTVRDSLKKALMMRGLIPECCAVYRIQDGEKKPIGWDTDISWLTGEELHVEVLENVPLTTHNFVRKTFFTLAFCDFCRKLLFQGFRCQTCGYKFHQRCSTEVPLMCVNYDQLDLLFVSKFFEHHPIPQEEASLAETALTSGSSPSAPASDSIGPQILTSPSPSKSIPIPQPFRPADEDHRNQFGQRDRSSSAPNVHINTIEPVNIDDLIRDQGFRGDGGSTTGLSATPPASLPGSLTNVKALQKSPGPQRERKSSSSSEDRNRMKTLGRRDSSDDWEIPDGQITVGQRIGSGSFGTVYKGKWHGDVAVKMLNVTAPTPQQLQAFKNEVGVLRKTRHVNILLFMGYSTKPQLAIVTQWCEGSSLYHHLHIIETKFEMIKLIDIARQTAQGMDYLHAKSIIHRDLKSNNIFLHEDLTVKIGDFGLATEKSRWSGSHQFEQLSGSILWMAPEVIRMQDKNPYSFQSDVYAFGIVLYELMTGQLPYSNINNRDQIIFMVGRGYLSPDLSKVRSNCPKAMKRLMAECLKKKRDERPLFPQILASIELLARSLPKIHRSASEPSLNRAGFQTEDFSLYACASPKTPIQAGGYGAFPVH

[9] = target: Mitogen-activated protein kinase 8 (Homo sapiens) (UniProt P45983); experiment: Inhibition of wild-type human full length JNK1 (M1 to Q384 residues) expressed in mammalian expression system assessed as enzyme remaining activity at 1000 nM by Kinomescan method relative to control
Chain of Mitogen-activated protein kinase 8 (Homo sapiens) (P45983 whole entry, the tested form may be a part): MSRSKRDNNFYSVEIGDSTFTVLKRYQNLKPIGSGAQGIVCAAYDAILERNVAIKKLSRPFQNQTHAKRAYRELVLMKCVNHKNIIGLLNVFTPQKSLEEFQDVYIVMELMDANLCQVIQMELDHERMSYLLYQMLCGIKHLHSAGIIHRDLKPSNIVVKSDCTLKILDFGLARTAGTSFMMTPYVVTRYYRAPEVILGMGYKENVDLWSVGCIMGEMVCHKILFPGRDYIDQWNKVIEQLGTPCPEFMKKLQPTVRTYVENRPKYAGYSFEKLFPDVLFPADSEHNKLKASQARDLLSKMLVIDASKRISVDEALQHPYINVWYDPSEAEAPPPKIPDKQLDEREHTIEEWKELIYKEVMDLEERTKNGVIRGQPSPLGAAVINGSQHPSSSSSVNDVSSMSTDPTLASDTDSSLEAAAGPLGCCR

Mus musculus = experiment: Protection against TNFalpha/Z-VAD-fmk-induced C57BL/6J mouse model of systemic inflammatory response syndrome assessed as increase in mouse survial at 5 to 50 mg/kg, po administered via gavage 2 hrs prior to Z-VAD-fmk addition for 15 mins followed by TNFalpha stimulation for 1 hr and subsequent Z-VAD-fmk addition meaured up to 50 hrs post TNFalpha stimulation; format: functional, organism-based
Summary of the method: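 Female C57BL/6 mice, fasted overnight, n=10 per group. Compound given by oral gavage at 5, 25 or 50 mg/kg 2 h before TNF. z-VAD-fmk 180 µg i.p., then 15 min later mTNF-α 400 µg/kg i.v. in endotoxin-free PBS, then a further 70 µg z-VAD-fmk i.p. 1 h later. Body temperature and survival followed, compared with vehicle by one-way ANOVA.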

[10] = Cmax in Sprague-Dawley rat at 1 mg/kg, iv by LC-tandem mass spectrometry analysis; format: ADME, organism-based; design: dose 1 mg/kg, route intravenous; conditions: in vivo
Summary of the method: as §1

[11] = target: Receptor-interacting serine/threonine-protein kinase 3 (Homo sapiens, UniProt Q9Y572); experiment: Inhibition of RIPK3 phosphorylation in TNFalpha/smac mimetic/Z-VAD-fmk stimulated human HT-29 cells at 1 uM treated prior to TNFalpha/smac mimetic/Z-VAD-fmk stimulation and measured after 2 to 4 hrs by SDS-PAGE based immunoblot assay; format: cell-based
Chain of Receptor-interacting serine/threonine-protein kinase 3 (Q9Y572 whole entry, looked up): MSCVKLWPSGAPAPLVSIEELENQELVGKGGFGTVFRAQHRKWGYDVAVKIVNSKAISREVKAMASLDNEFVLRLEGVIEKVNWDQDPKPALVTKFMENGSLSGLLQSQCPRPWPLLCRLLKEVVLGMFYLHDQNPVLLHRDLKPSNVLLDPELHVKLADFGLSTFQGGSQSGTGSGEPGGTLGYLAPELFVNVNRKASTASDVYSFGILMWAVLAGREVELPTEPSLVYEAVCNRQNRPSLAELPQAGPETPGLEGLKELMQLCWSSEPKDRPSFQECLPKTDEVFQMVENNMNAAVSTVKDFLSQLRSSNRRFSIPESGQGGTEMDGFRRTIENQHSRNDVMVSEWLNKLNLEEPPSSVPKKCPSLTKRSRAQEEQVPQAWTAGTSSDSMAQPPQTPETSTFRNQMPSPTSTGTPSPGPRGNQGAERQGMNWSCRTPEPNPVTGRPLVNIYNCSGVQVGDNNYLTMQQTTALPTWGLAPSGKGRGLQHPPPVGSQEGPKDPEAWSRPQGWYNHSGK

[12] = AUC (0 to t) in Sprague-Dawley rat at 1 mg/kg, iv by LC-tandem mass spectrometry analysis; format: ADME, organism-based; conditions: in vivo
Summary of the method: as §1

HT-29 [13] = experiment: Anti-necroptotic activity in human HT-29 cells assessed as inhibition of […]/SM-164/Z-VAD-fmk-induced necroptosis measured after 16 hrs by celltiter-glo luminescent cell viability assay; conditions: HT-29, 16 h
[14] = target: Platelet-derived growth factor receptor alpha (Homo sapiens) (UniProt P16234); experiment: Inhibition of wild-type human partial length PDGFRA (V575 to D1002 residues) expressed in mammalian expression system assessed as enzyme remaining activity at 1000 nM by Kinomescan method relative to control
Chain of Platelet-derived growth factor receptor alpha (Homo sapiens) (P16234 whole entry, the tested form may be a part): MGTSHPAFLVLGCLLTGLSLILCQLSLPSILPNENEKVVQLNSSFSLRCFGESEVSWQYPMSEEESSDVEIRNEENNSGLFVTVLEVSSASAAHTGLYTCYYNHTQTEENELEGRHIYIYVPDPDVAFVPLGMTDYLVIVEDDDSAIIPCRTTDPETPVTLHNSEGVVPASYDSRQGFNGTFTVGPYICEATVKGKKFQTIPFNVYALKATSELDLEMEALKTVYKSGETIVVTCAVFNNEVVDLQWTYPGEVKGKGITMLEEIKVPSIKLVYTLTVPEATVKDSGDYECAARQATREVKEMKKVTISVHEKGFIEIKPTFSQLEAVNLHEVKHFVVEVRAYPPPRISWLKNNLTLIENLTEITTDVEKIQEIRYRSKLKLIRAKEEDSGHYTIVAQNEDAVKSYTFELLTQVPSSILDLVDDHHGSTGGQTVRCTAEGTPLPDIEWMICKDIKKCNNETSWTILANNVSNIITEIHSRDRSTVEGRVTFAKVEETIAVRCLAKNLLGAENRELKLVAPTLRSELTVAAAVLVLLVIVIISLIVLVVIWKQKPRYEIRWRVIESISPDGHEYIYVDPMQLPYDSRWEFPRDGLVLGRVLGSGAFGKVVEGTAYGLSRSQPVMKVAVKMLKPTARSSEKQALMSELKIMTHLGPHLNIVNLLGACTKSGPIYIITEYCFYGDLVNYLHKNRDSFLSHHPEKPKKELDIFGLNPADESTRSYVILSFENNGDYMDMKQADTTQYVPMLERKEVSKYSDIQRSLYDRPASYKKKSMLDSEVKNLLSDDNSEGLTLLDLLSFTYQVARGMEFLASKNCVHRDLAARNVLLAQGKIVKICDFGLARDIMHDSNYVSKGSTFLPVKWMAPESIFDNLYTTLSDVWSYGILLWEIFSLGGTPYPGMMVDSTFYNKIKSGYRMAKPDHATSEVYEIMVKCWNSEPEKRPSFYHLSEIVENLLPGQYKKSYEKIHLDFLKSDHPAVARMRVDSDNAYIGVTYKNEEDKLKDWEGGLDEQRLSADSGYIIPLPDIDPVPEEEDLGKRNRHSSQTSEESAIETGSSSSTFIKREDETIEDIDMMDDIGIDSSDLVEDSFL

[15] = target: Serine/threonine-protein kinase B-raf (Homo sapiens) (UniProt P15056); experiment: Inhibition of wild-type human partial length BRAF (S429 to E741 residues) expressed in mammalian expression system assessed as enzyme remaining activity at 1000 nM by Kinomescan method relative to control
[16] = target: Mitogen-activated protein kinase 14 (Homo sapiens) (UniProt Q16539); experiment: Inhibition of wild-type human full length p38-alpha (M1 to S360 residues) expressed in bacterial expression system assessed as enzyme remaining activity at 1000 nM by Kinomescan method relative to control
Chain of Mitogen-activated protein kinase 14 (Homo sapiens) (Q16539 whole entry, the tested form may be a part): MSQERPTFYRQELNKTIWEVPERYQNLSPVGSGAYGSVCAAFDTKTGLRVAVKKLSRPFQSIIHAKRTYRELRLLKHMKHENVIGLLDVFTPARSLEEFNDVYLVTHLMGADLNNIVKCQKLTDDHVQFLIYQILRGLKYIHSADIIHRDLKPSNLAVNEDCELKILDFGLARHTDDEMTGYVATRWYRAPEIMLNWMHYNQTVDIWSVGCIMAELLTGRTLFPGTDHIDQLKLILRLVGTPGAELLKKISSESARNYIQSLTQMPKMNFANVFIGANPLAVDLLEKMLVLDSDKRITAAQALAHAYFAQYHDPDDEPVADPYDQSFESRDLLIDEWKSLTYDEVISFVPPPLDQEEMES

With `O=C(Nc1cccc(Br)c1)Nc1cc(Oc2ccc3nc(NC(=O)C4CC4)sc3c2)ccc1F` the Activity (HT-29 [1]) was “Non-Toxic”, the pKd [2] was under 5.30 and the Activity [3] was 22%. For the same compound, the Activity [4] was 96%, the Cmax [5] was 345 ng/mL and the Activity [6] was 61%. For the same compound, the Activity [7] was 0%, the Activity [8] was 1.8% and the Activity [9] was 79%. The Activity (Mus musculus) was “Active”, the Cmax [10] was 4600 ng/mL and the inhibition [11] was “Active”. It also gave an AUC(0-t) [12] of 5560 ng·h/mL, a pEC50 (HT-29 [13]) of 6.36 and an Activity [14] of 5.3%. The Activity [15] was 3.6% and the Activity [16] was 23%.
